Measurements reported in publication PMC5696082 (Analytical biochemistry, 2017).

Experiments:
AADAC = biological target: T1, AADAC (Homo sapiens, UniProt P22760); experiment: Potency of esterase inhibitors, AADAC; type: biochemical
T1 sequence (P22760 1-399): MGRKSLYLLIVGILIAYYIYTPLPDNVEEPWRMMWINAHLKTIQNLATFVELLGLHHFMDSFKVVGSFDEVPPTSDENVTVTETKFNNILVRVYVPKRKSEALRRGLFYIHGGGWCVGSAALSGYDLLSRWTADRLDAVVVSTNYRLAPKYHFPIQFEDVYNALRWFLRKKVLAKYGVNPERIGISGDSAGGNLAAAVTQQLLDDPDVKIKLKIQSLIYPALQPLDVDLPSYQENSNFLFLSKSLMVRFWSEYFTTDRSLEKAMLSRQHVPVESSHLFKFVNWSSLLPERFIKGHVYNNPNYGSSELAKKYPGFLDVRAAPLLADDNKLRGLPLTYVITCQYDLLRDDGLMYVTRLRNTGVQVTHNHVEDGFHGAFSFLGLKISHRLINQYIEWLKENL

hCE1 [1] = biological target: T2, hCE1 (Homo sapiens, UniProt P23141); experiment: Potency of esterase inhibitors, hCE1; type: biochemical
T2 sequence (P23141 18-567): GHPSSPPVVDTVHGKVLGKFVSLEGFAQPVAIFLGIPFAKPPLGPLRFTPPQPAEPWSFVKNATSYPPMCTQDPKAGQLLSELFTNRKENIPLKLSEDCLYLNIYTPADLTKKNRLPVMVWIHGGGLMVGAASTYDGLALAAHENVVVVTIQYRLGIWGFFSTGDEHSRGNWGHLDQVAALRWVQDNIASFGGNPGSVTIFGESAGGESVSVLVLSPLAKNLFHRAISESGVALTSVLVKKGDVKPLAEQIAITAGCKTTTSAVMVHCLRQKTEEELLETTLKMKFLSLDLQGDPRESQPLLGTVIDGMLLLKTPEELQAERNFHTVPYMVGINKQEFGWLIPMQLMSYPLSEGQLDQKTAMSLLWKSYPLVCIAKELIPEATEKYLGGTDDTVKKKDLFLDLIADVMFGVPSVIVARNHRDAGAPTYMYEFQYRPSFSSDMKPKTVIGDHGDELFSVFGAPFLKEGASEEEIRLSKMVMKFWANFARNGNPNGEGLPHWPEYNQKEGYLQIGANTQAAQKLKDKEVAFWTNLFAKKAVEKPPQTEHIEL

PON1 = PON1 (Homo sapiens, UniProt P27169); experiment: Potency of esterase inhibitors, PON1; type: biochemical
Outline: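 PON1 used as crude lysate of baculovirus-infected insect cells in PBS. Added to 2-fold serial inhibitor dilutions (top concentration at most 100 µM) and preincubated 5 min. Cyanohydrin ester substrate then added to 50 µM final, DMSO ≤2%, in 100 mM phosphate pH 8, 0.1 mg/mL BSA, 37°C. Fluorescence (ex 330/em 465 nm) read kinetically for 10 min. IC50 from linear regression of log[inhibitor] against % remaining activity; triplicates, single experiment.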

hCE3 [2] = biological target: T3, hCE3 (Homo sapiens, UniProt Q6UWW8); experiment: Potency of esterase inhibitors, hCE3; type: biochemical
T3 sequence (Q6UWW8 27-571): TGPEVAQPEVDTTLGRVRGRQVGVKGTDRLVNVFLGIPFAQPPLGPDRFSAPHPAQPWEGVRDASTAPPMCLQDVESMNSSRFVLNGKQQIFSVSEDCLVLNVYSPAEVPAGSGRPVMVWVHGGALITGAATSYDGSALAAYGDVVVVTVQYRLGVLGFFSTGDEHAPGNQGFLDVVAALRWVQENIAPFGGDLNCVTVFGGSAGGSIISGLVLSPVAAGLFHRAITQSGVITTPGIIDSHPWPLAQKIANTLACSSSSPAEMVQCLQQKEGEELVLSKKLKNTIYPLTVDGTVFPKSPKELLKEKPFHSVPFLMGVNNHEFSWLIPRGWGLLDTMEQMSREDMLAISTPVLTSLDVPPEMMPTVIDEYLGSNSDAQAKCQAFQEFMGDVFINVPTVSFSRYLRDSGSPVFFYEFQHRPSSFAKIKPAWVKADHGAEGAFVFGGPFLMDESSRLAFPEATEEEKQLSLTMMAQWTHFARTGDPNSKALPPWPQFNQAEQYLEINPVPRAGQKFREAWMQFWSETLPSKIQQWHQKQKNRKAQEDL

FAAH [3] = biological target: T4, FAAH (Homo sapiens, UniProt O00519); experiment: Potency of esterase inhibitors, FAAH; type: biochemical
T4 sequence (O00519 1-579): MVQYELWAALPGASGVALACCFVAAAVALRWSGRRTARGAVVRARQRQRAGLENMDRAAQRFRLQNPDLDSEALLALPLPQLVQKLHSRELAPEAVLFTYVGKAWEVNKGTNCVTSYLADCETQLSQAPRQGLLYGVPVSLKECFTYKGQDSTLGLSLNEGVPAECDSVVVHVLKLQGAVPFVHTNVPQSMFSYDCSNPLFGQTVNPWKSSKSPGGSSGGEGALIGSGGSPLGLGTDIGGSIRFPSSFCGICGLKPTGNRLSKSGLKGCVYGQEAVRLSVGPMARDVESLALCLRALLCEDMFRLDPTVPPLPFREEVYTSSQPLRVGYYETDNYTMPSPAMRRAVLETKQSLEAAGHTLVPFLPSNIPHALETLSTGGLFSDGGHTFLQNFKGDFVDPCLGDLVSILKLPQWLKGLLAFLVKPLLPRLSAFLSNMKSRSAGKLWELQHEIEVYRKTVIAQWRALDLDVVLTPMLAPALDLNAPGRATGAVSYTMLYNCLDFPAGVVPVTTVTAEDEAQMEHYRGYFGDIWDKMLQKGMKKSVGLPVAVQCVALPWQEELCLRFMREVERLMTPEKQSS

hCE2 [4] = biological target: T5, hCE2 (Homo sapiens, UniProt O00748); experiment: Potency of esterase inhibitors, hCE2; type: biochemical
T5 sequence (O00748 27-559): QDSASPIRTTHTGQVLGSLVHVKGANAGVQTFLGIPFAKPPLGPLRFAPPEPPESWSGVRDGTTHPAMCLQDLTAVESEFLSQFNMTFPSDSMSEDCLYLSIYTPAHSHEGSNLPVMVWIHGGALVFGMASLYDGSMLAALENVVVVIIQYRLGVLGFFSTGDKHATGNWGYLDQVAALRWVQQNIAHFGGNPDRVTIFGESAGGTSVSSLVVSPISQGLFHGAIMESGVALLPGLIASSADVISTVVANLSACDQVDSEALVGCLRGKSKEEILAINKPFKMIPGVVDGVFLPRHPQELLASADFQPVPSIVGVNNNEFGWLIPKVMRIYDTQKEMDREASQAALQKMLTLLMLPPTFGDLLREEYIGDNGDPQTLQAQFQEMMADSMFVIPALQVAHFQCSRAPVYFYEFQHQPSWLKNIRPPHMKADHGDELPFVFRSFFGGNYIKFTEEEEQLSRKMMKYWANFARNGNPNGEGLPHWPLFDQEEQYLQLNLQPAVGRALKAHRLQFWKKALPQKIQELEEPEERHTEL

hCE1 [5] = biological target: T2, hCE1; experiment: Limit of detection and quantification for hCE1 using partially purified enzyme; type: biochemical; settings: [S] = 50 µM; for LOD for hCE1: S/N > 3; for LOQ for hCE1: S/N > 9
Outline: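 Partially purified recombinant hCE1, without any matrix, diluted into wells with substrate at 50 µM. Assay run in 100 mM sodium phosphate, pH 8, 0.1 mg/mL BSA, 1% DMSO, at 37°C. S/N taken as mean signal of enzyme wells over the SD of […], quadruplicates in one experiment. LOD set as the lowest level with S/N > 3; LOQ as S/N > 9.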

hCE2 [6] = biological target: T5, hCE2; experiment: Specific activity of hCE2 towards substrates; type: biochemical
Outline: (§1)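 Enzymes expressed in baculovirus-infected High Five cells: hCE1 CHAPS-solubilised from the 100,000 g pellet, then DEAE-purified; hCE2/hCE3 crude soluble fraction; FAAH crude insoluble fraction. Substrate added to 50 µM final in 100 mM sodium phosphate pH 8.0, 0.1 mg/mL BSA, 1% DMSO. Fluorescence read every 30 s for ≥10 min at 37°C. Rates corrected for estimated purity: hCE1 25%, hCE2 4%, hCE3 3.5% (3% in footnotes), FAAH 6.9%. Triplicates.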

[7] = Background hydrolysis of substrates in phosphate buffer; type: physicochemical; settings: phosphate buffer 100 mM, pH 8, 0.1 mg/mL BSA
Liver S9 = experiment: Substrate hydrolysis by pooled tissue S9, liver; type: biochemical, human
Outline: (§2)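 Commercial pooled human tissue S9 fraction added to substrate at 50 µM final in 100 mM sodium phosphate, pH 8.0, 0.1 mg/mL BSA. Fluorescence monitored every 30 s for at least 10 min at 37°C. Specific activity given as the mean of triplicates in one experiment, or mean ± standard deviation of 3 independent experiments run in triplicate.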

Kidney S9 = experiment: Substrate hydrolysis by pooled tissue S9, kidney; type: biochemical, human
Outline: as §2

FAAH [8] = biological target: T4, FAAH; experiment: Specific activity of FAAH towards substrates; type: biochemical; settings: Table 2; [S] = 50 µM, 37°C, pH 8; estimated 6.9% purity
Outline: as §1

Lung S9 = experiment: Substrate hydrolysis by pooled tissue S9, lung; type: biochemical, human
Outline: as §2

hCE3 [9] = biological target: T3, hCE3; experiment: Specific activity of hCE3 towards substrates; type: biochemical
Outline: as §1

hCE1 [10] = biological target: T2, hCE1; experiment: Specific activity of hCE1 towards substrates; type: biochemical
Outline: as §1

Intestine S9 = experiment: Substrate hydrolysis by pooled tissue S9, intestine; type: biochemical, human
Outline: as §2

[11] = Kinetic mode (30 s intervals for 30 minutes)

PON1, sequence (P27169 whole entry, species assumed): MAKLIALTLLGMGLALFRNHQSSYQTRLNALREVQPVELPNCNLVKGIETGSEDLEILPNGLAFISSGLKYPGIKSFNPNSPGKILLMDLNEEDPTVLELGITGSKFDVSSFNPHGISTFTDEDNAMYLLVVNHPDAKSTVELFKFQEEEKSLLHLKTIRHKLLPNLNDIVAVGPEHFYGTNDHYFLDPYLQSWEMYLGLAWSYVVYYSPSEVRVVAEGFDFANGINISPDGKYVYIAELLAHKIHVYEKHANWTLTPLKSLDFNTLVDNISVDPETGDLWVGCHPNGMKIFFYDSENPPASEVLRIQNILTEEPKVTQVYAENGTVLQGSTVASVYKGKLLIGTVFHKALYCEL

## COc1ccc(C(=O)C(=O)c2ccccc2Cl)cc1OC [2-chloro-3’,4’- dimethoxybenzil, 2-chloro-3’,4’-dimethoxybenzil]
AADAC
  IC50: > 100 µM
hCE1 [1]
  IC50: 2.5 µM
PON1
  IC50: 25 µM
hCE3 [2]
  IC50: > 100 µM
FAAH [3]
  IC50: 7.6 µM

## NC(Cc1cc(I)c(Oc2cc(I)c(O)c(I)c2)c(I)c1)C(=O)O (stereo not drawn) [Thyroxine]
AADAC
  IC50: 0.73 µM
hCE1 [1]
  IC50: 1.5 µM
hCE2 [4]
  IC50: 16 µM
hCE2 [4]; from IC50 values
  Selectivity hCE2/hCE1: 0.094
PON1
  IC50: 2.1 µM
hCE3 [2]
  IC50: 23 µM
FAAH [3]
  IC50: > 100 µM

## COc1ccc2cc(C(C#N)OC(C)=O)ccc2c1 (stereo not drawn) [CMNA, cyano(6-methoxynaphthalen-2-yl)methyl acetate]
hCE1 [5]; Endpoint mode 1 hour
  LOD for hCE1: 0.98 ng
  LOQ for hCE1: 7.8 ng
hCE1 [5]; Endpoint mode 4 hours
  LOD for hCE1: 3.9 ng
hCE1 [5]; Endpoint mode 24 hours
  LOD for hCE1: 0.06 ng
hCE1 [5]; [11]
  LOD for hCE1: 2.0 ng
  LOQ for hCE1: 3.9 ng
hCE2 [6]; Table 2, [S] = 50 µM, 37°C, pH 8, estimated 4% purity
  hCE2 Specific activity: 11000 pmol/min/µg
hCE2 [6]; Table 6, hCE2
  Hydrolysis Specific Activity: 11,000 pmol/min/µg
[7]
  Rate of background hydrolysis: 20 pmol/min
Liver S9
  Hydrolysis Specific Activity: 180 ± 30 pmol/min/µg
Kidney S9
  Hydrolysis Specific Activity: 15 ± 5 pmol/min/µg
FAAH [8]
  FAAH Specific activity: 13 pmol/min/µg
Lung S9
  Hydrolysis Specific Activity: 13 ± 1 pmol/min/µg
hCE3 [9]; Table 2, [S] = 50 µM, 37°C, pH 8, estimated 3% purity
  hCE3 Specific activity: 150 pmol/min/µg
hCE3 [9]; Table 6, hCE3
  Hydrolysis Specific Activity: 150 pmol/min/µg
hCE1 [10]; Table 2, [S] = 50 µM, 37°C, pH 8, estimated 25% purity
  hCE1 Specific activity: 3000 pmol/min/µg
hCE1 [10]; Table 6, hCE1
  Hydrolysis Specific Activity: 3,000 pmol/min/µg
Intestine S9
  Hydrolysis Specific Activity: 74 ± 3 pmol/min/µg
